Published values pooled from the literature.
CYP2C8: Cytochrome P450 2C8 (CYP2C8, Homo sapiens, UniProt P10632)
DPP4: Dipeptidyl peptidase 4 (DPP4, Homo sapiens, UniProt P27487)
CYP2C9: Cytochrome P450 2C9 (CYP2C9, Homo sapiens, UniProt P11712)
ENAH: Protein enabled homolog (ENAH, UniProt Q8N8S7)

SMILES | target | test | system | setting | endpoint | result
CO[C@]1(C(=O)N[C@@H](C)c2ccc(-n3cc(F)cn3)nc2)CC[C@H](c2nc(C)cc(Nc3cc(C)[nH]n3)n2)CC1 | CYP2C8 | enzyme activity, inhibitor | human, liver microsomes |  | Ki | 9.6 µM
Cn1c(=O)cc(N2CCC(N)CC2)n(Cc2nc3ccccc3c(=O)n2-c2ccc(F)c(Cl)c2)c1=O | DPP4 | enzyme activity, inhibitor |  |  | IC50 | 35.7 µM
COc1cc(O)c2c(c1)C(=O)c1cc(C)cc(O)c1C2=O | CYP2C9 | enzyme activity, inhibitor | human, liver microsomes | pH 7.4 | Ki | 3.69 µM
C=C(F)C(=O)N1CCN(c2nc(OC[C@@H]3CCCN3C)nc3c2CCN(c2cccc4cccc(Cl)c24)C3)C[C@@H]1CC#N | CYP2C9 | enzyme activity, inhibitor | human, liver microsomes |  | Ki | 3.2 µM
CC[C@H](C)[C@H](NC(=O)[C@H](Cc1c[nH]cn1)NC(=O)[C@@H](N)CCC(=O)O)C(=O)N1CCC[C@H]1C(=O)N1CCC[C@H]1C(=O)N1CCC[C@H]1C(=O)N1CCC[C@H]1C(=O)N[C@@H](CCCNC(=N)N)C(=O)N1CCC[C@H]1C(=O)N1CCC[C@H]1C(=O)N[C@@H](CCCCN)C(=O)N[C@@H](CCCNC(=N)N)C(=O)O | ENAH | binding, FP |  |  | Kd | 13 µM
Cn1c(=O)cc(N2CCC(N)CC2)n(Cc2nc3ccc(Br)cc3c(=O)n2-c2cccc(F)c2)c1=O | DPP4 | enzyme activity, inhibitor |  |  | IC50 | 22.1 µM
Cn1cncc1[C@@](N)(c1ccc(Cl)cc1)c1ccc2c(c1)c(-c1cccc(Cl)c1)cc(=O)n2C | CYP2C9 | enzyme activity, inhibitor | human, liver microsomes |  | Ki | 0.35 µM
CSCC[C@H](NC(=O)[C@H](CCC(=O)O)NC(=O)[C@H](CS)NC(=O)[C@H](CO)NC(=O)[C@H](CC(C)C)NC(=O)[C@H](CCC(=O)O)NC(=O)[C@@H](N)CCC(=O)O)C(=O)N[C@@H](CCC(=O)O)C(=O)NCC(=O)N[C@@H](CC(N)=O)C(=O)N[C@@H](CC(C)C)C(=O)N[C@@H](CCC(=O)O)C(=O)N[C@@H](Cc1c[nH]cn1)C(=O)N[C@@H](CC(C)C)C(=O)N1CCC[C@H]1C(=O)N1CCC[C@H]1C(=O)N1CCC[C@H]1C(=O)N1CCC[C@H]1C(=O)N[C@@H](CCSC)C(=O)N[C@@H](CCC(=O)O)C(=O)N[C@H](C(=O)N[C@@H](CC(C)C)C(=O)N[C@@H](CCSC)C(=O)N[C@@H](CC(=O)O)C(=O)N[C@@H](CCCCN)C(=O)N[C@@H](CO)C(=O)N[C@@H](Cc1ccccc1)C(=O)N[C@@H](C)C(=O)N[C@@H](CO)C(=O)N[C@@H](CC(C)C)C(=O)N[C@@H](CCC(=O)O)C(=O)N[C@@H](CO)C(=O)N1CCC[C@H]1C(=O)N[C@@H](CCC(=O)O)C(=O)N[C@@H](CO)C(=O)O)C(C)C | ENAH | binding, fluorescence |  |  | Kd | 3.1 µM
Cn1nc2c(=O)n(C3CC3)ncc2c1[C@](O)(c1cnc(C(F)(F)F)c(Cl)c1)C(F)(F)F | CYP2C8 | enzyme activity, inhibitor | human, liver microsomes | pH 7.4 | IC50 | > 20 µM
